Results: ChEMBL document CHEMBL3046803, “Synthesis and insecticidal activities of novel anthranilic diamides containing acylthiourea and acylurea” (2012)
In brackets after ≈: the same amount, converted by molar mass. Activity calls are given as the source filed them. No cut-off for these calls is given here.

Tests used:
[1] = system: Mythimna separata; assay: Insecticidal activity against Mythimna separata (Oriental armyworm) fourth-instar larvae infected Zea mays leaves assessed as larvicidal activity at 5 mg/L measured 2 days post dose; assay type: functional
Summary of the method: (§1)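 Foliar application test: individual corn (Tangyu 10) leaves were placed on moistened filter paper in Petri dishes.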

[2] = system: Mythimna separata; assay: Insecticidal activity against Mythimna separata (Oriental armyworm) fourth-instar larvae infected Zea mays leaves assessed as larvicidal activity at 100 mg/L measured 2 days post dose; assay type: functional; summary of the method: as §1
[3] = system: Mythimna separata; assay: Insecticidal activity against Mythimna separata (Oriental armyworm) fourth-instar larvae infected Zea mays leaves assessed as larvicidal activity at 50 mg/L measured 2 days post dose; assay type: functional; summary of the method: as §1
[4] = system: Plutella xylostella; assay: Insecticidal activity against Plutella xylostella (diamondback moth) s-instar larvae infected in fresh cabbage leaves assessed as larvicidal activity at 0.001 mg/L measured 2 days post dose; assay type: functional
Summary of the method: (§2)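 Leaf-dip (spray) test: a 200 mg/L stock in DMF was diluted with distilled water. Cabbage leaf disks (6 × 2 cm) were sprayed for 3 s, dried, and placed individually in glass tubes. Each disk received 30 second-instar larvae. Mortality was scored at 2 days; triplicate.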

[5] = system: Mythimna separata; assay: Insecticidal activity against Mythimna separata (Oriental armyworm) fourth-instar larvae infected Zea mays leaves assessed as larvicidal activity at 10 mg/L measured 2 days post dose; assay type: functional; summary of the method: as §1
[6] = system: Plutella xylostella; assay: Insecticidal activity against Plutella xylostella (diamondback moth) s-instar larvae infected in fresh cabbage leaves assessed as larvicidal activity at 20 mg/L measured 2 days post dose; assay type: functional; summary of the method: as §2
[7] = system: Plutella xylostella; assay: Insecticidal activity against Plutella xylostella (diamondback moth) s-instar larvae infected in fresh cabbage leaves assessed as larvicidal activity at 1 mg/L measured 2 days post dose; assay type: functional; summary of the method: as §2
[8] = system: Plutella xylostella; assay: Insecticidal activity against Plutella xylostella (diamondback moth) s-instar larvae infected in fresh cabbage leaves assessed as larvicidal activity at 0.1 mg/L measured 2 days post dose; assay type: functional; summary of the method: as §2
[9] = system: Plutella xylostella; assay: Insecticidal activity against Plutella xylostella (diamondback moth) s-instar larvae infected in fresh cabbage leaves assessed as larvicidal activity at 0.01 mg/L measured 2 days post dose; assay type: functional; summary of the method: as §2
[10] = system: Mythimna separata; assay: Insecticidal activity against Mythimna separata (Oriental armyworm) fourth-instar larvae infected Zea mays leaves assessed as larvicidal activity at 200 mg/L measured 2 days post dose; assay type: functional; summary of the method: as §1
[11] = system: Mythimna separata; assay: Insecticidal activity against Mythimna separata (Oriental armyworm) fourth-instar larvae infected Zea mays leaves assessed as larvicidal activity at 20 mg/L measured 2 days post dose; assay type: functional; summary of the method: as §1
[12] = system: Culex pipiens pallens; assay: Insecticidal activity against Culex pipiens pallens (mosquito) fourth-instar larvae assessed as larvicidal activity at 2 mg/L measured 3 days post dose; assay type: functional
Summary of the method: (§3)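 Mosquito larvicidal test: compounds were dissolved in acetone and diluted with distilled water to the test concentrations.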

[13] = system: Culex pipiens pallens; assay: Insecticidal activity against Culex pipiens pallens (mosquito) fourth-instar larvae assessed as larvicidal activity at 1 mg/L measured 3 days post dose; assay type: functional; summary of the method: as §3
[14] = system: Plutella xylostella; assay: Insecticidal activity against Plutella xylostella (diamondback moth) s-instar larvae infected in fresh cabbage leaves assessed as larvicidal activity measured 2 days post dose; assay type: functional; conditions: 48 h; summary of the method: as §2
[15] = target: Voltage-dependent L-type calcium channel, putative (Pediculus humanus subsp. corporis) (UniProt E0VY79); assay: Inhibition of voltage-dependent L-type calcium channel in Spodoptera exigua neurons assessed as change in […] calcium level at 1000 mg/L measured 10 min post dose by calcium-imaging technique
Chain of Voltage-dependent L-type calcium channel, putative (Pediculus humanus subsp. corporis) (E0VY79 as listed by the source): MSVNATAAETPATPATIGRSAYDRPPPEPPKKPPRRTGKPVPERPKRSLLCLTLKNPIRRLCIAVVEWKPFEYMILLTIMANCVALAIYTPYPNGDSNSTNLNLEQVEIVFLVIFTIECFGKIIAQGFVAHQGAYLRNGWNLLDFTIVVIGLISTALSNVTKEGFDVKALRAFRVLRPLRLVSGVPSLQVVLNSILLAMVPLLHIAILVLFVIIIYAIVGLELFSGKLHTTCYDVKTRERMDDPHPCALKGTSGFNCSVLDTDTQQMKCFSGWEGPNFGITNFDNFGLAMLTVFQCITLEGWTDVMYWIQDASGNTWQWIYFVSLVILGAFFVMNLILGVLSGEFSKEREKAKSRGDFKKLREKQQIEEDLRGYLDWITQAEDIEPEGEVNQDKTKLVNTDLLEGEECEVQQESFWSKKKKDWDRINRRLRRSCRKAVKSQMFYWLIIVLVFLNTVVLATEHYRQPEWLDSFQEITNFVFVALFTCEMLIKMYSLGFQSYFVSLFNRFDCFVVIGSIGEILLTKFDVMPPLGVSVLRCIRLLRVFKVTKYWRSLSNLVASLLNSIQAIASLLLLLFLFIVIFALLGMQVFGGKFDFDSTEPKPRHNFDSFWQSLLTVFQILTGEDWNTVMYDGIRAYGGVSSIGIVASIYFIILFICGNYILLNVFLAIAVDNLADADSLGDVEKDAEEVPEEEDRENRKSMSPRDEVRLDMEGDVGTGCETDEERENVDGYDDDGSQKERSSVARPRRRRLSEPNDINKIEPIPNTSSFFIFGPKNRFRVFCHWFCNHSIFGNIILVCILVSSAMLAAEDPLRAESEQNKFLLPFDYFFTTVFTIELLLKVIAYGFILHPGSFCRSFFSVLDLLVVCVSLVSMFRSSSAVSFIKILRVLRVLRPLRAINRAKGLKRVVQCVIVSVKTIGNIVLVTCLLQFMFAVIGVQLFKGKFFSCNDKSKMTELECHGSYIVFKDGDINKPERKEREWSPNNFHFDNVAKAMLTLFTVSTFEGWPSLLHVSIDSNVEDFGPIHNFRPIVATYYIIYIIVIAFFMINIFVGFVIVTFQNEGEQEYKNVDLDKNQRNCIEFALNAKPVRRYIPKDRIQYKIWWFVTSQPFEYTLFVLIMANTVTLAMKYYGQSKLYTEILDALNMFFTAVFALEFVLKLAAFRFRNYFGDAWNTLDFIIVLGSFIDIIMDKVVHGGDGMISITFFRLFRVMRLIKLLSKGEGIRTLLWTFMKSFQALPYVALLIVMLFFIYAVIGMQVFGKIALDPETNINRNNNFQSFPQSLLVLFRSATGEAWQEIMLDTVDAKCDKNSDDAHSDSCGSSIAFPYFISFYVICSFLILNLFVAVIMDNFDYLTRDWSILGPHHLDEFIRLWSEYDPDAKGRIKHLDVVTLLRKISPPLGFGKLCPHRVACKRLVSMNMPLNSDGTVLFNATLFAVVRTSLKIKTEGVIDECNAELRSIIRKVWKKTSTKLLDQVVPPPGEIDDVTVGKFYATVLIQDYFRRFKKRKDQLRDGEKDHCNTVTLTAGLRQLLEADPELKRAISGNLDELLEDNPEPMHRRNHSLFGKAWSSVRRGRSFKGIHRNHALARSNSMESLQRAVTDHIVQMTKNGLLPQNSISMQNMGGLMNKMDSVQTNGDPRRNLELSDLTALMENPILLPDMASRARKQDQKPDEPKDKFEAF
Summary of the method: (§4)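 S. exigua neurons were rinsed in physiological saline (pH 6.9). They were dye-loaded in the dark at 28 °C, either with 10 μM fluo-3-AM for 45 min in standard saline or with 5 μM fluo-5N for 5 h in EGTA Ca-free saline, then rinsed twice. [Ca²⁺]i was imaged on an inverted fluorescence microscope (40× oil, 488/530 nm) over 10 min. F/F₀ is relative to resting baseline; ≥6 repeats; mean ± SD.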

[16] = target: Voltage-dependent L-type calcium channel, putative (Pediculus humanus subsp. corporis) (UniProt E0VY79); assay: Inhibition of voltage-dependent L-type calcium channel in Spodoptera exigua neurons assessed as increase in intracellular calcium level at 1000 mg/L measured 10 min post dose by calcium-imaging technique; assay type: cell-based; summary of the method: as §4
[17] = target: Voltage-dependent L-type calcium channel, putative (Pediculus humanus subsp. corporis) (UniProt E0VY79); assay: Inhibition of voltage-dependent L-type calcium channel in Spodoptera exigua neurons assessed as peak intracellular calcium level at 1000 mg/L measured 10 min post dose by calcium-imaging technique relative to initial untreated control; assay type: cell-based; set-up: scale not given: the % may be the effect or the level left; summary of the method: as §4
[18] = system: Culex pipiens pallens; assay: Insecticidal activity against Culex pipiens pallens (mosquito) fourth-instar larvae assessed as larvicidal activity at 0.5 mg/L measured 3 days post dose; assay type: functional; summary of the method: as §3

SMILES	Activity [2]	Activity [3]	Activity [5]	Activity [10]	Activity [11]	Activity [12]	also measured
CCNC(=O)c1cc(Cl)cc(C)c1NC(=S)NC(=O)c1cc(C(F)(F)F)nn1-c1ncccc1Cl	100%	100%	100%	100%	100%	–	Activity [1]: 0%; Activity [4]: 29%; Activity [6]: 100%; Activity [7]: 100%; Activity [8]: 100%; Activity [9]: 86%
Cc1cc(Cl)cc(C(=O)NC2CCCCC2)c1NC(=S)NC(=O)c1cc(C(F)(F)F)nn1-c1ncccc1Cl	–	–	–	40%	–	–	Activity [6]: 30%; Activity [7]: 0%
Cc1cc(Br)cc(C(=O)NC2CC2)c1NC(=O)NC(=O)c1cc(C(F)(F)F)nn1-c1ncccc1Cl	0%	–	–	100%	–	–	–
Cc1cc(Cl)cc(C(=O)NC2CC2)c1NC(=O)NC(=O)c1cc(C(F)(F)F)nn1-c1ncccc1Cl	–	–	–	20%	–	–	–
CNC(=O)c1cc(Cl)cc(C)c1NC(=S)NC(=O)c1cc(Cl)nn1-c1ncccc1Cl	100%	100%	40%	100%	100%	70%	Activity [13]: 30%
Cc1cccc(C(=O)NCCC(C)C)c1NC(=S)NC(=O)c1cc(Br)nn1-c1ncccc1Cl	30%	–	–	100%	–	20%	–
Cc1cccc(C(=O)NC(C)C)c1NC(=S)NC(=O)c1cc(Cl)nn1-c1ncccc1Cl	100%	100%	100%	100%	100%	20%	Activity [1]: 0%
CCCCNC(=O)c1cc(Cl)cc(C)c1NC(=O)NC(=O)c1cc(C(F)(F)F)nn1-c1ncccc1Cl	–	–	–	40%	–	–	–
Cc1cc(Cl)cc(C(=O)NC2CC2)c1NC(=S)NC(=O)c1cc(C(F)(F)F)nn1-c1ncccc1Cl	100%	100%	100%	100%	100%	–	Activity [1]: 30%; LC50 [14]: 0.25 ng/mL (≈ 0.449 nM); Activity [4]: 71%; Activity [6]: 100%; Activity [7]: 100%; Activity [8]: 100%; Activity [9]: 100%
O=C(NC(=O)c1cc(C(F)(F)F)nn1-c1ncccc1Cl)Nc1ccc(Cl)cc1C(=O)NC1CC1	–	–	–	30%	–	–	–
CNC(=O)c1cc(Cl)cc(C)c1NC(=S)NC(=O)c1cc(C(F)(F)F)nn1-c1ncccc1Cl	100%	100%	100%	100%	100%	–	Activity [1]: 50%; Activity [4]: 43%; inhibition [15]: inactive; Activity [6]: 100%; Activity [7]: 100%; Activity [16]: Active; Activity [8]: 100%; Activity [17]: 112%; Activity [9]: 71%
Cc1cc(Cl)cc(C(=O)NC2CCCCC2)c1NC(=S)NC(=O)c1cc(Br)nn1-c1ncccc1Cl	–	–	–	0%	–	40%	–
CCCNC(=O)c1cc(Cl)ccc1NC(=O)NC(=O)c1cc(C(F)(F)F)nn1-c1ncccc1Cl	–	–	–	0%	–	–	–
Cc1cccc(C(=O)NCCC(C)C)c1NC(=S)NC(=O)c1cc(Cl)nn1-c1ncccc1Cl	–	–	–	60%	–	10%	–
Cc1cc(Br)cc(C(=O)NCc2ccccc2)c1NC(=S)NC(=O)c1cc(C(F)(F)F)nn1-c1ncccc1Cl	100%	100%	0%	100%	100%	–	LC50 [14]: 0.65 ng/mL (≈ 0.997 nM); Activity [4]: 57%; Activity [6]: 100%; Activity [7]: 100%; Activity [8]: 100%; Activity [9]: 100%
Cc1cc(Br)cc(C(=O)NC(C)C)c1NC(=S)NC(=O)c1cc(Br)nn1-c1ncccc1Cl	100%	100%	100%	100%	100%	90%	Activity [1]: 0%; Activity [18]: 30%; Activity [13]: 70%
CNC(=O)c1cc(Cl)cc(C)c1NC(=S)NC(=O)c1cc(Br)nn1-c1ncccc1Cl	100%	100%	100%	100%	100%	60%	Activity [1]: 50%; Activity [13]: 20%
Cc1cc(Cl)cc(C(=O)NC(C)(C)C)c1NC(=O)NC(=O)c1cc(C(F)(F)F)nn1-c1ncccc1Cl	–	–	–	60%	–	–	–
Cc1cc(Br)cc(C(=O)NC(C)C)c1NC(=S)NC(=O)c1cc(Cl)nn1-c1ncccc1Cl	80%	40%	–	100%	–	90%	Activity [18]: 20%; Activity [13]: 60%
CCCNC(=O)c1cccc(C)c1NC(=O)NC(=O)c1cc(C(F)(F)F)nn1-c1ncccc1Cl	–	–	–	60%	–	–	–
Cc1cc(Cl)cc(C(=O)NC(C)(C)C)c1NC(=S)NC(=O)c1cc(Br)nn1-c1ncccc1Cl	100%	100%	100%	100%	100%	100%	Activity [1]: 40%; Activity [18]: 30%; Activity [13]: 90%
CNC(=O)c1cc(Cl)cc(C)c1NC(=O)NC(=O)c1cc(C(F)(F)F)nn1-c1ncccc1Cl	20%	–	–	100%	–	–	–
Cc1cc(Cl)cc(C(=O)NC(C)C)c1NC(=O)NC(=O)c1cc(C(F)(F)F)nn1-c1ncccc1Cl	–	–	–	70%	–	–	–
Cc1cc(Cl)cc(C(=O)NC2CCCCC2)c1NC(=O)NC(=O)c1cc(C(F)(F)F)nn1-c1ncccc1Cl	–	–	–	0%	–	–	–
Cc1cccc(C(=O)NC2CC2)c1NC(=O)NC(=O)c1cc(C(F)(F)F)nn1-c1ncccc1Cl	80%	–	–	100%	–	–	–
